Area and IC50 data for 12 compounds are collected here from ChEMBL document CHEMBL1148421, “Novel 3,5-diaryl pyrazolines and pyrazole as low-density lipoprotein (LDL) oxidation inhibitor” (Bioorg Med Chem Lett, 2004).

What all share (format): functional
The species entered for assay [1] is Homo sapiens. Nature of the assay: Antioxidant effect on the Cu2+-mediated oxidation andapoB-100 fragmentation in LDL after incubation with 10 uM of compound. The procedure, abridged: (§1)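 LDL (240 µg/mL in PBS) incubated 12 h at 37 °C with 5 µM CuSO4, with or without compound. About 2.0 µg LDL protein run on 4% SDS-PAGE and stained with Coomassie Brilliant Blue R250. ApoB-100 band quantified by densitometry as peak area (absorbance units per mm). Also reported as percent remaining apoB-100 relative to intact apoB-100 of native LDL incubated without CuSO4.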

The species entered for assay [2] is Homo sapiens. The assay can be described thus: Antioxidant effect on the Cu2+-mediated oxidation andapoB-100 fragmentation in LDL after incubation with 20 uM of compound. The procedure, abridged:
as §1

The species entered for assay [3] is Homo sapiens. The assay can be described thus: Antioxidant effect on the Cu2+-mediated oxidation andapoB-100 fragmentation in LDL after incubation with 5 uM of compound. The procedure, abridged:
as §1

Assay [4] can be described thus: In vitro ability to protect human LDL against Cu2+-induced peroxidation. (concentration inhibiting 50% of the Cu2+ induced lipid peroxidation). The procedure, abridged: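 Human LDL (120 µg/mL) oxidized with 10 µM CuSO4 as initiator for 4 h in the presence of compound. Lipid peroxidation read out as TBARS. IC50 is the concentration inhibiting TBARS formation by 50%.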

The species named for assay [5] is Homo sapiens. The assay can be described thus: Antioxidant effect on the Cu2+-mediated oxidation and apoB-100 fragmentation in LDL after incubation with 10 uM of compound. The procedure, abridged: as §1
For assay [6], the species on record is Homo sapiens. Nature of the assay: Antioxidant effect on the Cu2+-mediated oxidation and apoB-100 fragmentation in LDL after incubation with 5 uM of compound. The procedure, abridged:
as §1

For assay [7], the species on record is Homo sapiens. The assay can be described thus: Antioxidant effect on the Cu2+-mediated oxidation and apoB-100 fragmentation in LDL after incubation with 20 uM of compound. A digest of the protocol:
as §1

pIC50: −log10 of the molar value.

Consider `CC(C)(C)c1cc(C2=NNC(c3cc(C(C)(C)C)c(O)c(C(C)(C)C)c3)C2)cc(C(C)(C)C)c1O` (stereo not drawn), for which the Area in the assay listed under Homo sapiens [1] stood at 9.26 AU mm-1; in the assay listed under Homo sapiens [2], 9.97 AU mm-1; in the assay filed under Homo sapiens [3] it was 5.63 AU mm-1. The pIC50 in assay [4] was 7.00.
In assay [4], `CC(C)(C)c1cc(C2=NNC(c3ccc(O)c(O)c3)C2)cc(C(C)(C)C)c1O` (stereo not drawn) had a pIC50 of 6.52.
Still for that read-out and setting: next, `CC(C)(C)c1cc(C2=NNC(c3ccc(O)cc3)C2)cc(C(C)(C)C)c1O` (stereo not drawn): 6.70; `CC(C)(C)c1cc(C2=NNC(c3cc(F)c(O)c(F)c3)C2)cc(C(C)(C)C)c1O` (stereo not drawn): 6.70.
On the same count and under the same terms, for `CC(C)(C)c1cc(-c2cc(-c3cc(C(C)(C)C)c(O)c(C(C)(C)C)c3)[nH]n2)cc(C(C)(C)C)c1O` the value was 6.15; for `Cc1cc(C2CC(c3cc(C(C)(C)C)c(O)c(C(C)(C)C)c3)=NN2)cc(C)c1O` (stereo not drawn), 6.70.
Take `CC(C)(Sc1cc(C(C)(C)C)c(O)c(C(C)(C)C)c1)Sc1cc(C(C)(C)C)c(O)c(C(C)(C)C)c1` [PROBUCOL]: the Area in the assay listed under Homo sapiens [5] came to 4.73 AU mm-1; in the assay listed under Homo sapiens [6], 0 AU mm-1; in the assay filed under Homo sapiens [7], 9.22 AU mm-1. The compound further gave a pIC50 in assay [4] of 6.22.
In assay [4], `CC(C)(C)c1cc(C2=NNC(c3cc(-c4ccccc4)c(O)c(-c4ccccc4)c3)C2)cc(C(C)(C)C)c1O` (stereo not drawn) had a pIC50 of 6.22.
Regarding `CC(C)(C)c1cc(C2=NNC(c3ccc(O)c([N+](=O)[O-])c3)C2)cc(C(C)(C)C)c1O` (stereo not drawn), the pIC50 in assay [4] was 6.52. This pIC50 is 0.30 log units higher than that of the compound before.
On to `CC(C)c1cc(C2CC(c3cc(C(C)(C)C)c(O)c(C(C)(C)C)c3)=NN2)cc(C(C)C)c1O` (stereo not drawn), for which, in assay [4], the pIC50 is 6.15.
On the same count and under the same terms, for `COc1cc(C2CC(c3cc(C(C)(C)C)c(O)c(C(C)(C)C)c3)=NN2)ccc1O` (stereo not drawn) the value was 6.70; for `Cc1cc(C2CC(c3cc(C(C)(C)C)c(O)c(C(C)(C)C)c3)=NN2)c(C)c(C)c1O` (stereo not drawn), 6.22.

By pIC50 is commonly meant −log10 of the IC50, conventionally taken in molar units. A lower pIC50 goes with a high IC50.
